Data: ChEMBL document CHEMBL1153804, “Optimization of a series of quinazolinone-derived antagonists of CXCR3” (Bioorg Med Chem Lett, 2009)
Positions count from the first letter of the chain named. Activity calls are given as the source filed them. The rule behind the calls is not given here.

Experiments:
Blood [1] = test: Drug level in bleomycin-induced mouse blood at 1 mg/mL, sc; type: ADME, tissue-based
[2] = Oral bioavailability in dog at 2.5 mg/kg; type: ADME, organism-based, Canis lupus familiaris; conditions: in vivo
[3] = Volume of distribution at steady state in rat at 0.5 mg/kg, iv; type: ADME, organism-based; design: dose 0.5 mg/kg, route intravenous; conditions: in vivo, read-out: Vdss
[4] = Clearance in dog at 1 mg/kg, iv; type: ADME, organism-based, Canis lupus familiaris; design: dose 1 mg/kg, route intravenous; conditions: in vivo
Cytochrome P450 3A4 = Cytochrome P450 3A4 (Homo sapiens, UniProt P08684); test: Inhibition of CYP3A4; type: ADME
Chain of Cytochrome P450 3A4 (P08684 whole entry): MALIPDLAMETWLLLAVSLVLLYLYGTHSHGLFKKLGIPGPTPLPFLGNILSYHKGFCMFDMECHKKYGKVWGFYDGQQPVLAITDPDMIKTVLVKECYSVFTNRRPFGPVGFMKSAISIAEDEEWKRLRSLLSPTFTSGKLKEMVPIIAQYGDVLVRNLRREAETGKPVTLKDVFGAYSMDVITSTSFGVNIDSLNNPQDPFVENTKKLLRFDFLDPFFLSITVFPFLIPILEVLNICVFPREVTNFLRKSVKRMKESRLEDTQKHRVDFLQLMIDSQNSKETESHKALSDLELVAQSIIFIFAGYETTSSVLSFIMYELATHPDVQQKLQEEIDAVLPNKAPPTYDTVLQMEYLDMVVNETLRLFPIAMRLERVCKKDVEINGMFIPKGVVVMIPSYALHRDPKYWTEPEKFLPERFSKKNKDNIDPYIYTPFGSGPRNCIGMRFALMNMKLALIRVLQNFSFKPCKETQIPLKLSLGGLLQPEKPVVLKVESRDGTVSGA

[5] = molecular target: T1, C-X-C chemokine receptor type 3 (Mus musculus, UniProt O88410); test: Displacement of [125I]-IP10 from mouse CXCR3 expressed in human PBMC after 2 hrs in RPMI buffer by scintillation counting
T1 sequence (O88410 whole entry): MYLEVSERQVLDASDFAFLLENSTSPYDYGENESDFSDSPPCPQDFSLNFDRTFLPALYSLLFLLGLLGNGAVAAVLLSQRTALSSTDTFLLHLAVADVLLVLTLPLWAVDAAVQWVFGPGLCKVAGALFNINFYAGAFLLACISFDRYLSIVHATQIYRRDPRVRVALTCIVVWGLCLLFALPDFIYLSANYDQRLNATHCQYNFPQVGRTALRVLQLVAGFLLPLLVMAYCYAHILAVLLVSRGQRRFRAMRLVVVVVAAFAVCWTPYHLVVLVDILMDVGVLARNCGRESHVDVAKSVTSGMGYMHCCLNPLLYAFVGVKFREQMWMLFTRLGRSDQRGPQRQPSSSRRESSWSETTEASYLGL
In short: (§1)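 PBMC bearing CXCR3 were co-incubated with antagonist and recombinant human [125I]-IP10 for 2 h at room temperature in RPMI-1640 (no phenol red) with 0.5% BSA. Cells were harvested onto filter plates and bound radioactivity was counted by scintillation. IC50 values are means of three experiments.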

[6] = Clearance in mouse at 0.5 mg/kg, iv; type: ADME, organism-based; design: dose 0.5 mg/kg, route intravenous; conditions: in vivo
[7] = molecular target: T2, C-X-C chemokine receptor type 3 (Rattus norvegicus, UniProt Q9JII9); test: Displacement of [125I]-IP10 from rat CXCR3 expressed in human PBMC after 2 hrs in RPMI buffer by scintillation counting; in short: as §1
T2 sequence (Q9JII9 whole entry): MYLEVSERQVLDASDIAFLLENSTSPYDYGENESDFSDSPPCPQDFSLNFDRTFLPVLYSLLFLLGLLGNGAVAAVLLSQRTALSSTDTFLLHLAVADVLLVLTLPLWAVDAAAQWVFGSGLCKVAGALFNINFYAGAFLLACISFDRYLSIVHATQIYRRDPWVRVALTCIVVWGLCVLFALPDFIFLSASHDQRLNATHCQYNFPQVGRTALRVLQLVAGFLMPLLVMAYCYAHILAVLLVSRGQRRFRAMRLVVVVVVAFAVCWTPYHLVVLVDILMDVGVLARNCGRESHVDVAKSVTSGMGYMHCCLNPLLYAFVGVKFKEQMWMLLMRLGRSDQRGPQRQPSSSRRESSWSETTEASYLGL

[8] = Mean residence time in mouse at 0.5 mg/kg, iv; type: ADME, organism-based; design: dose 0.5 mg/kg, route intravenous; conditions: in vivo
Blood [9] = test: Drug level in bleomycin-induced mouse blood at 0.1 mg/mL, sc; type: ADME, tissue-based
Cytochrome P450 2D6 = Cytochrome P450 2D6 (Homo sapiens, UniProt P10635); test: Inhibition of CYP2D6; type: ADME
Chain of Cytochrome P450 2D6 (P10635 whole entry): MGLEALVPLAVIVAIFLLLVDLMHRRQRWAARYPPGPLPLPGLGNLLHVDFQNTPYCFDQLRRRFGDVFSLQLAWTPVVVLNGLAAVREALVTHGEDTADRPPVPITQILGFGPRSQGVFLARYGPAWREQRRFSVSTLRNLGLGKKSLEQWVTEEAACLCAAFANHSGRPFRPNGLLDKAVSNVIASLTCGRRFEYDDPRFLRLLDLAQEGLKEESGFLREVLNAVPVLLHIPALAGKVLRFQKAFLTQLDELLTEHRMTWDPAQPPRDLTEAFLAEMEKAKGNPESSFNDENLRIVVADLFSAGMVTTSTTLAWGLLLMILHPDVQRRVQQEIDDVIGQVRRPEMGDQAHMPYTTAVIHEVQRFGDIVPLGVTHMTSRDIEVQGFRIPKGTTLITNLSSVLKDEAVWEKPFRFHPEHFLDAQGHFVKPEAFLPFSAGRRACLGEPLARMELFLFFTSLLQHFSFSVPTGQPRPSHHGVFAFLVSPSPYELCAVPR

[10] = Oral bioavailability in mouse at 2 mg/kg; type: ADME, organism-based; conditions: in vivo
[11] = molecular target: T3, C-X-C chemokine receptor type 3 (Homo sapiens, UniProt P49682); test: Displacement of [125I]-ITAC from human CXCR3 expressed in human PBMC after 2 hrs in RPMI buffer by scintillation counting
T3 sequence (P49682 whole entry): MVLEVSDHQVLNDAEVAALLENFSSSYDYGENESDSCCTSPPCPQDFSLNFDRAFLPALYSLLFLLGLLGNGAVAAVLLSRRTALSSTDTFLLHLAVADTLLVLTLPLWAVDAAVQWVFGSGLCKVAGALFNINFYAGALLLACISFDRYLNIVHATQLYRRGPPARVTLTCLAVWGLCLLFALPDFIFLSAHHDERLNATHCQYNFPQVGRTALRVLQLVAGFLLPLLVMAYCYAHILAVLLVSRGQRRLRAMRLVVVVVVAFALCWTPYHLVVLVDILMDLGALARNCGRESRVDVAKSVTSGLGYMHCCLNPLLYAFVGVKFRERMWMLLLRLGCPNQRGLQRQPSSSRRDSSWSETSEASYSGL

[12] = Volume of distribution at steady state in cynomolgus monkey at 1 mg/kg, iv; type: ADME, organism-based, Macaca fascicularis; design: dose 1 mg/kg, route intravenous; conditions: in vivo, read-out: Vdss
[13] = Mean residence time in rat at 0.5 mg/kg, iv; type: ADME, organism-based; design: dose 0.5 mg/kg, route intravenous; conditions: in vivo
[14] = molecular target: T3, C-X-C chemokine receptor type 3; test: Displacement of [125I]-1P10 from human CXCR3 expressed in PBMC after 2 hrs in RPMI buffer by scintillation counting
[15] = Mean residence time in dog at 1 mg/kg, iv; type: ADME, organism-based, Canis lupus familiaris; design: dose 1 mg/kg, route intravenous; conditions: in vivo
Cytochrome P450 2C9 = Cytochrome P450 2C9 (Homo sapiens, UniProt P11712); test: Inhibition of CYP2C9; type: ADME
Chain of Cytochrome P450 2C9 (P11712 whole entry): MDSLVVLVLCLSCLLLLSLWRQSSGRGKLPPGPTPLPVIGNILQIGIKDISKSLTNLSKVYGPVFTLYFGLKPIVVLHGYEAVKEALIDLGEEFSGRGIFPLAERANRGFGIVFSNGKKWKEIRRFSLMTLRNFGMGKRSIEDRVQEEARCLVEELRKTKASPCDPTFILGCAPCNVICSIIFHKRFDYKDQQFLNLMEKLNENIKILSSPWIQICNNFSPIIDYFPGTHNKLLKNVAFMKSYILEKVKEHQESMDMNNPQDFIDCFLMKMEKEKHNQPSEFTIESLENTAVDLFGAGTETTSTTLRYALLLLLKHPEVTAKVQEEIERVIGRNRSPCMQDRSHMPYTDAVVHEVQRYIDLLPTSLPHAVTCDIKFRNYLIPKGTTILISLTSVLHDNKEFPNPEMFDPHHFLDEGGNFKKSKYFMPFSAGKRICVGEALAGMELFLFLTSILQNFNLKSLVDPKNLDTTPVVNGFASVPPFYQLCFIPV

[16] = Volume of distribution at steady state in dog at 1 mg/kg, iv; type: ADME, organism-based, Canis lupus familiaris; design: dose 1 mg/kg, route intravenous; conditions: in vivo, read-out: Vdss
Blood [17] = test: Drug level in bleomycin-induced mouse blood at 3 mg/mL, sc; type: ADME, tissue-based
Blood [18] = test: Drug level in bleomycin-induced mouse blood at 0.3 mg/mL, sc; type: ADME, tissue-based
[19] = Mean residence time in cynomolgus monkey at 1 mg/kg, iv; type: ADME, organism-based, Macaca fascicularis; design: dose 1 mg/kg, route intravenous; conditions: in vivo
CXC chemokine receptor 3 = molecular target: T4, CXC chemokine receptor 3 (Macaca mulatta, UniProt B8PY99); test: Displacement of [125I]-IP10 from rhesus monkey CXCR3 expressed in human PBMC after 2 hrs in RPMI buffer by scintillation counting; in short: as §1
T4 sequence (B8PY99 whole entry): T3 sequence (P49682 whole entry) with T83A, V259A

Mus musculus = test: Effect on bleomycin-induced cellular recruitment in sc dosed mouse assessed as inhibition of cellular infiltration measured 6 days after bleomycin challenge; type: functional, organism-based
[20] = Oral bioavailability in rat at 2 mg/kg; type: ADME, organism-based; conditions: in vivo
[21] = Clearance in rat at 0.5 mg/kg, iv; type: ADME, organism-based; design: dose 0.5 mg/kg, route intravenous; conditions: in vivo
[22] = molecular target: T3, C-X-C chemokine receptor type 3; test: Displacement of [125I]-1P10 from human CXCR3 expressed in human PBMC after 2 hrs by scintillation counting in plasma
In short: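 [125I]-IP10 displacement from CXCR3 on PBMC: cells co-incubated with antagonist and recombinant human [125I]-IP10 for 2 h at room temperature in EDTA-anticoagulated human plasma (from frozen stocks) in place of RPMI buffer. Filter harvest and scintillation counting; IC50 values are means of three experiments.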

**Q.** For `CCS(=O)(=O)CCN(C(=O)Cc1ccc(F)c(C(F)(F)F)c1)[C@H](C)c1nc2ncccc2c(=O)n1-c1ccc(OCC(F)(F)F)cc1`, which Drug uptake (Blood [1]) is on record?
**A.** 11 ng/mL

**Q.** What about the bioavailability [2] of the same compound?
**A.** 25%

**Q.** And the Vd [3]?
**A.** 2.5 L/kg

**Q.** What about the clearance [4] of the same compound?
**A.** 7.5 mL/min/kg

**Q.** What about the Activity (Cytochrome P450 3A4) of the same compound?
**A.** Active

**Q.** And the IC50 [5]?
**A.** 3 nM

**Q.** And the clearance [6]?
**A.** 13 mL/min/kg

**Q.** What about the IC50 [7] of the same compound?
**A.** 4 nM

**Q.** And the MRT [8]?
**A.** 1.1 h

**Q.** What about the Drug uptake (Blood [9]) of the same compound?
**A.** 2 ng/mL

**Q.** What about the Activity (Cytochrome P450 2D6) of the same compound?
**A.** Active

**Q.** What about the bioavailability [10] of the same compound?
**A.** 84%

**Q.** And the IC50 [11]?
**A.** 1 nM

**Q.** And the Vd [12]?
**A.** 1.4 L/kg

**Q.** What about the MRT [13] of the same compound?
**A.** 0.65 h

**Q.** What about the IC50 [14] of the same compound?
**A.** 1 nM

**Q.** And the MRT [15]?
**A.** 2.5 h

**Q.** What about the Activity (Cytochrome P450 2C9) of the same compound?
**A.** Active

**Q.** And the Vd [16]?
**A.** 1.1 L/kg

**Q.** And the Drug uptake (Blood [17])?
**A.** 18 ng/mL

**Q.** What about the Drug uptake (Blood [18]) of the same compound?
**A.** 6 ng/mL

**Q.** What about the MRT [19] of the same compound?
**A.** 1.6 h

**Q.** What about the IC50 (CXC chemokine receptor 3) of the same compound?
**A.** 2 nM

**Q.** And the Activity (Mus musculus)?
**A.** Active

**Q.** And the bioavailability [20]?
**A.** 26%

**Q.** What about the clearance [21] of the same compound?
**A.** 65 mL/min/kg

**Q.** What about the IC50 [22] of the same compound?
**A.** 6 nM
